From ChEMBL document CHEMBL3232993, “Design, synthesis, and structure-activity relationship of a novel series of GluN2C-selective potentiators” (J Med Chem, 2014)
The source made the active and inactive calls. No cut-off for these calls is given here.

What was measured:
Format in all cases: cell-based
[1] = target: Glutamate NMDA receptor; Grin1/Grin2b (Rattus norvegicus) (UniProt P35439+Q00960); assay: Potentiation of rat recombinant GluN1/GluN2B expressed in Xenopus laevis oocytes assessed as increase in glutamate/glycine-induced current response at 30 uM by two-electrode voltage clamp technique relative to control
In short: (§1)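 Two-electrode voltage clamp at −40 mV on Xenopus oocytes coexpressing GluN1 with GluN2A, 2B, 2C or 2D. […] Compounds came from 20 mM DMSO stocks, with 0.05–0.5% final DMSO. Some GluN2A oocytes were injected with K-BAPTA to limit current run-up. Recording solution was pH 7.4, 23 °C.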

[2] = target: Ionotropic glutamate receptor NMDA 1/2D (Rattus norvegicus) (UniProt P35439+Q62645); assay: Potentiation of rat recombinant GluN1/GluN2D expressed in Xenopus laevis oocytes assessed as increase in glutamate/glycine-induced current response at 30 uM by two-electrode voltage clamp technique relative to control; in short: as §1
[3] = target: Glutamate NMDA receptor; Grin1/Grin2c (Rattus norvegicus) (UniProt P35439+Q00961); assay: Potentiation of rat recombinant GluN1/GluN2C expressed in Xenopus laevis oocytes assessed as increase in glutamate/glycine-induced current response at 30 uM by two-electrode voltage clamp technique relative to control; in short: as §1
[4] = target: Glutamate NMDA receptor; Grin1/Grin2a (Rattus norvegicus) (UniProt P35439+Q00959); assay: Potentiation of rat recombinant GluN1/GluN2A expressed in Xenopus laevis oocytes assessed as increase in glutamate/glycine-induced current response at 30 uM by two-electrode voltage clamp technique relative to control; in short: as §1
[5] = target: Glutamate NMDA receptor; Grin1/Grin2c (Rattus norvegicus, UniProt P35439+Q00961); assay: Potentiation of rat recombinant GluN1/GluN2C expressed in Xenopus laevis oocytes assessed as increase in glutamate/glycine-induced current response by two-electrode voltage clamp technique relative to control

Activity [1] | Activity [2] | Activity [3] | Activity [4] | SMILES | max activation [3] | EC50 [5]
90% | 91% | 94% | 112% | COC(=O)c1ccc(C2C(C(=O)c3cccnc3)=C(O)C(=O)N2CCc2c[nH]c3ccc(OC)cc23)cc1 (stereo unspecified) |  | 
105% | 89% | 93% | 96% | CNC(=O)c1ccc(C2C(C(=O)c3cccnc3)=C(O)C(=O)N2CCc2c[nH]c3ccccc23)cc1 (stereo unspecified) |  | 
88% | 94% | 94% | 99% | COC(=O)c1cccc(C2C(C(C)=O)=C(O)C(=O)N2CCc2c[nH]c3ccccc23)c1 (stereo unspecified) |  | 
82% | 83% | 123% | 86% | NS(=O)(=O)c1ccc(C2C(C(=O)c3cccnc3)=C(O)C(=O)N2CCc2c[nH]c3ccccc23)cc1 (stereo unspecified) | 130% | 
83% | 80% | 113% | 96% | COC(=O)c1ccc(C2C(C(=O)c3cccnc3)=C(O)C(=O)N2CCc2coc3ccccc23)cc1 (stereo unspecified) |  | 
92% | 91% | 90% | 101% | NC(=O)c1ccc(C2C(C(=O)c3cccnc3)=C(O)C(=O)N2CCc2c[nH]c3ccccc23)cc1 (stereo unspecified) |  | 
94% | 88% | 93% | 100% | CC(=O)C1=C(O)C(=O)N(CCc2c[nH]c3ccccc23)C1c1ccc(C(=O)O)cc1 (stereo unspecified) |  | 
70% | 74% | 85% | 112% | COC(=O)c1ccc(C2C(C(=O)c3cccnc3)=C(O)C(=O)N2CCc2c[nH]c3cccc(C)c23)cc1 (stereo unspecified) |  | 
78% | 75% | 97% | 106% | COC(=O)c1ccc(C2C(C(=O)c3ccccn3)=C(O)C(=O)N2CCc2c[nH]c3ccccc23)cc1 (stereo unspecified) |  | 
83% | 77% | 94% | 106% | CC(=O)C1=C(O)C(=O)N(CCc2c[nH]c3ccccc23)C1c1ccc([N+](=O)[O-])cc1 (stereo unspecified) |  | 
85% | 75% | 102% | 93% | COC(=O)c1ccc(C2C(C(C)=O)=C(N)C(=O)N2CCc2c[nH]c3ccccc23)cc1 (stereo unspecified) |  | 
101% | 87% | 84% | 106% | COC(=O)c1ccc(C2C(C(=O)c3ccncc3)=C(O)C(=O)N2Cc2c[nH]c3ccccc23)cc1 (stereo unspecified) |  | 
117% | 99% | 95% | 108% | COC(=O)c1ccc(C2C(C(C)=O)=C(O)C(=O)N2CCc2ccccc2)cc1 (stereo unspecified) |  | 
90% | 80% | 109% | 92% | COC(=O)c1ccc(C2C(C(=O)c3cccc(OC)c3)=C(O)C(=O)N2CCc2c[nH]c3ccccc23)cc1 (stereo unspecified) |  | 
93% | 98% | 84% | 96% | COC(=O)c1ccc(C2C(C(=O)c3cccnc3)=C(O)C(=O)N2CCCc2c[nH]c3ccccc23)cc1 (stereo unspecified) |  | 
91% | 86% | 88% | 108% | COC(=O)c1ccc(C2C(C(C)=O)=C(O)C(=O)N2CCc2c[nH]c3ccccc23)cc1C (stereo unspecified) |  | 

Activity [1] | Activity [2] | Activity [3] | Activity [4] | SMILES | max activation [3] | EC50 [5]
83% | 93% | 114% | 99% | COC(=O)c1ccc(C2C(C(C)=O)=C(O)C(=O)N2CCc2c[nH]c3ccccc23)cc1F (stereo unspecified) |  | 
95% | 83% | 102% | 96% | CC(=O)C1=C(O)C(=O)N(CCc2c[nH]c3ccccc23)C1c1ccc(C(=O)OC(C)C)cc1 (stereo unspecified) |  | 
86% | 89% | 101% | 118% | CN(C)C(=O)c1ccc(C2C(C(=O)c3cccnc3)=C(O)C(=O)N2CCc2c[nH]c3ccccc23)cc1 (stereo unspecified) |  | 
88% | 95% | 179% | 97% | COC(=O)c1ccc(C2C(C(C)=O)=C(O)C(=O)N2CCc2c(C)[nH]c3ccccc23)cc1 (racemic) | 217% | 
 |  |  |  | COC(=O)c1ccc(C2C(C(C)=O)=C(O)C(=O)N2CCc2c(C)[nH]c3ccccc23)cc1 (stereo in doubt; 106a) | 259% | 
81% | 66% | 85% | 99% | CC(=O)C1=C(O)C(=O)N(CCc2c[nH]c3ccccc23)C1c1ccc(C(=O)OC(C)(C)C)cc1 (stereo unspecified) |  | 
87% | 85% | 106% | 111% | COC(=O)c1ccc(C2C(C(=O)c3cccnc3)=C(O)C(=O)N2CCc2cn(C)c3ccccc23)cc1 (stereo unspecified) |  | 
88% | 73% | 114% | 74% | CNS(=O)(=O)c1ccc(C2C(C(=O)c3cccnc3)=C(O)C(=O)N2CCc2c[nH]c3ccccc23)cc1 (stereo unspecified) |  | 
80% | 86% | 92% | 98% | COC(=O)c1ccc(C2C(C(C)=O)=C(O)C(=O)N2CCc2c[nH]c3ccccc23)cc1OC (stereo unspecified) |  | 
89% | 94% | 100% | 98% | N#Cc1ccc(C2C(C(=O)c3cccnc3)=C(O)C(=O)N2CCc2c[nH]c3ccccc23)cc1 (stereo unspecified) |  | 
 |  | inactive |  | COC(=O)c1ccc(C2C(C(C)=O)=C(O)C(=O)N2CCc2c(C)[nH]c3ccccc23)cc1 (stereo in doubt; 106b) |  | 
95% | 94% | 89% | 101% | COC(=O)c1ccc(C2C(C(=O)c3ccncc3)=C(O)C(=O)N2CCc2c[nH]cn2)cc1 (stereo unspecified) |  | 
95% | 83% | 113% | 88% | COC(=O)c1ccc(C2C(C(C)=O)=C(O)C(=O)N2CCc2c[nH]c3ccccc23)cc1Cl (stereo unspecified) |  | 
107% | 89% | 84% | 104% | COC(=O)c1ccc(C2C(C(=O)c3ccncc3)=C(O)C(=O)N2CCn2cnc3ccccc32)cc1 (stereo unspecified) |  | 
78% | 93% | 99% | 88% | COC(=O)c1ccccc1C1C(C(C)=O)=C(O)C(=O)N1CCc1c[nH]c2ccccc12 (stereo unspecified) |  | 

SMILES | Activity [1] | Activity [2] | Activity [3] | Activity [4] | max activation [3] | EC50 [5]
COC(=O)c1ccc(C2C(C(=O)c3cccc(Cl)c3)=C(O)C(=O)N2CCc2c[nH]c3ccccc23)cc1 (stereo unspecified) | 83% | 83% | 145% | 107% | 145% | 8.7 µM
COC(=O)c1ccc(C2C(C(=O)c3cccnc3)=C(O)C(=O)N2CCc2c[nH]c3cc(F)ccc23)cc1 (stereo unspecified) | 64% | 82% | 163% | 94% | 167% | 13 µM
COC(=O)c1ccc(C2C(C(=O)c3cccnc3)=C(O)C(=O)N2CCc2c[nH]c3c(Cl)cccc23)cc1 (stereo unspecified) | 85% | 78% | 127% | 90% | 128% | 7 µM
CCCC(=O)OC1=C(C(C)=O)C(c2ccc(C(=O)OC)cc2)N(CCc2c(C)[nH]c3ccccc23)C1=O (stereo unspecified) | 93% | 93% | 186% | 112% | 184% | 17 µM
COC(=O)c1ccc(C2C(C(=O)c3cccnc3)=C(O)C(=O)N2CCc2c[nH]c3ccccc23)cc1 (stereo unspecified) | 76% | 78% | 180% | 97% | 201% | 12 µM
COC(=O)c1ccc(C2C(C(=O)C(C)(C)C)=C(O)C(=O)N2CCc2c[nH]c3ccccc23)cc1 (stereo unspecified) | 93% | 79% | 129% | 87% | 187% | 52 µM
COC(=O)c1ccc(C2C(C(C)=O)=C(O)C(=O)N2CCc2c[nH]c3ccccc23)c(F)c1 (stereo unspecified) | 96% | 91% | 123% | 93% | 155% | 37 µM
COC(=O)c1ccc(C2C(C(=O)c3cccc(C)c3)=C(O)C(=O)N2CCc2c[nH]c3ccccc23)cc1 (stereo unspecified) | 90% | 84% | 122% | 97% | 131% | 16 µM
C=CC(=O)OC1=C(C(C)=O)C(c2ccc(C(=O)OC)cc2)N(CCc2c(C)[nH]c3ccccc23)C1=O (stereo unspecified) | 104% | 100% | 125% | 106% | 208% | 105 µM
CCC(=O)C1=C(O)C(=O)N(CCc2c[nH]c3ccccc23)C1c1ccc(C(=O)OC)cc1 (stereo unspecified) | 77% | 78% | 160% | 85% | 204% | 24 µM
COC(=O)c1ccc(C2C(C(=O)c3ccncc3)=C(O)C(=O)N2CCc2c[nH]c3ccccc23)cc1 (stereo unspecified) | 87% | 84% | 186% | 92% | 196% | 8.9 µM
